In ChEMBL document CHEMBL4732101, “Novel quinolone-based potent and selective HDAC6 inhibitors: Synthesis, molecular modeling studies and biological investigation” (Eur J Med Chem, 2021):
The source made the active and inactive calls. The rule behind the calls is not given here.

What was measured:
[1] = Solubility of compound in pH 3 buffer at 250 uM measured after 24 hrs by HPLC/UV/DAD method; type: physicochemical; settings: pH 3, 24 h
In short: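 10 mM DMSO stock diluted to 250 µM (2.5% DMSO) in 50 mM acetic acid, pH 3.0, and shaken 24 h at 25 °C. For solubility, samples filtered, diluted 1:2, quantified by HPLC-UV at 254 nm against a standard. For stability, percent remaining taken as the 24 h peak area over the T0 peak area. Triplicate analyses averaged.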

[2] = Mutagenicity in Salmonella typhimurium TA98 at 5 to 230 uM measured after 90 mins in absence of rat liver S9 fraction by Ames test; type: toxicity; settings: salmonella enterica subsp. enterica serovar typhimurium, 1.5 h, dose 5-230 µM
HCT-116 [3] = assay: Induction of apoptosis in human HCT-116 cells assessed as increase in PARP cleavage at 10 uM measured after 24 hrs by Western blot analysis; type: functional, cell-based
In short: (§1)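 HCT-116 or U937 cells treated at 10 µM for 12 and 24 h. […] Western blot used 40 µg total protein or 5 µg acid-extracted histone. Blots probed for cleaved PARP, acetylated tubulin, H3K9/14ac and Hsp90(AcLys294), normalized to GAPDH or H4. Compared with control cells by one-way ANOVA and Dunnett's test.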

[4] = Mutagenicity in Salmonella typhimurium TA100 at 5 to 230 uM measured after 90 mins in absence of rat liver S9 fraction by Ames test; type: toxicity; settings: salmonella enterica subsp. enterica serovar typhimurium, s9, 1.5 h, dose 5-230 µM
HCT-116 [5] = assay: Cytotoxicity against human HCT-116 cells assessed as reduction in cell viability measured after 24 hrs by MTT assay; type: functional, cell-based; settings: HCT-116, 24 h
In short: (§2)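 HCT-116 cells grown in DMEM with 10% FBS, 2 mM L-glutamine and antibiotics. 2.5×10^4 cells/well treated in triplicate at 50, 25, 10, 5 and 1 µM for 12, 24 or 48 h. Then MTT 0.5 mg/ml for 3 h, supernatant removed, formazan dissolved in isopropanol, absorbance read at 570 nm. IC50 derived from the concentration series.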

NIH3T3 = assay: Cytotoxicity against mouse NIH/3T3 cells assessed as reduction in cell viability after 24 hrs by neutral red uptake assay; type: cell-based; settings: NIH3T3, 24 h
In short: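 NIH3T3 fibroblasts seeded at 5 x 10^4 per well and cultured 24 h at 37 °C, 5% CO2. DMSO-solubilized samples added at 8 to 160 µM for 24 h; medium as negative control. Neutral Red medium applied 3 h, dye desorbed in acetic acid/ethanol, absorbance read at 540 nm. Three experiments, six replicates per concentration; viability normalized to % control.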

[6] = Cytotoxicity against human PBMC cells assessed as reduction in cell viability at 90 uM measured after 24 to 48 hrs by GUAVA easyCyte cytometric method; type: cell-based; settings: time 24-48 hrs
In short: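 PBMCs seeded at 1.5 x10^6/mL in complete medium and exposed to 15, 45 or 90 µM test compound, or DMSO vehicle, for 24 h and 48 h. Percentage of viable cells determined by flow cytometry with ViaCount reagent.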

HCT-116 [7] = assay: Cytotoxicity against human HCT-116 cells assessed as cell viability measured after 48 hrs by MTT assay relative to control; type: functional; in short: as §2
HCT-116 [8] = assay: Cytotoxicity against human HCT-116 cells assessed as reduction in cell viability measured after 48 hrs by MTT assay; type: functional, cell-based; settings: HCT-116, 48 h; in short: as §2
[9] = target: T1, Protein deacetylase HDAC6 (Homo sapiens) (UniProt Q9UBN7); assay: Inhibition of HDAC6 in human U-937 cells assessed as increase in Hsp90(AcLys294) acetylation at 10 uM measured after 12 to 24 hrs by Western blot analysis; type: cell-based; settings: time 12-24 hrs; in short: as §1
T1 sequence (whole entry): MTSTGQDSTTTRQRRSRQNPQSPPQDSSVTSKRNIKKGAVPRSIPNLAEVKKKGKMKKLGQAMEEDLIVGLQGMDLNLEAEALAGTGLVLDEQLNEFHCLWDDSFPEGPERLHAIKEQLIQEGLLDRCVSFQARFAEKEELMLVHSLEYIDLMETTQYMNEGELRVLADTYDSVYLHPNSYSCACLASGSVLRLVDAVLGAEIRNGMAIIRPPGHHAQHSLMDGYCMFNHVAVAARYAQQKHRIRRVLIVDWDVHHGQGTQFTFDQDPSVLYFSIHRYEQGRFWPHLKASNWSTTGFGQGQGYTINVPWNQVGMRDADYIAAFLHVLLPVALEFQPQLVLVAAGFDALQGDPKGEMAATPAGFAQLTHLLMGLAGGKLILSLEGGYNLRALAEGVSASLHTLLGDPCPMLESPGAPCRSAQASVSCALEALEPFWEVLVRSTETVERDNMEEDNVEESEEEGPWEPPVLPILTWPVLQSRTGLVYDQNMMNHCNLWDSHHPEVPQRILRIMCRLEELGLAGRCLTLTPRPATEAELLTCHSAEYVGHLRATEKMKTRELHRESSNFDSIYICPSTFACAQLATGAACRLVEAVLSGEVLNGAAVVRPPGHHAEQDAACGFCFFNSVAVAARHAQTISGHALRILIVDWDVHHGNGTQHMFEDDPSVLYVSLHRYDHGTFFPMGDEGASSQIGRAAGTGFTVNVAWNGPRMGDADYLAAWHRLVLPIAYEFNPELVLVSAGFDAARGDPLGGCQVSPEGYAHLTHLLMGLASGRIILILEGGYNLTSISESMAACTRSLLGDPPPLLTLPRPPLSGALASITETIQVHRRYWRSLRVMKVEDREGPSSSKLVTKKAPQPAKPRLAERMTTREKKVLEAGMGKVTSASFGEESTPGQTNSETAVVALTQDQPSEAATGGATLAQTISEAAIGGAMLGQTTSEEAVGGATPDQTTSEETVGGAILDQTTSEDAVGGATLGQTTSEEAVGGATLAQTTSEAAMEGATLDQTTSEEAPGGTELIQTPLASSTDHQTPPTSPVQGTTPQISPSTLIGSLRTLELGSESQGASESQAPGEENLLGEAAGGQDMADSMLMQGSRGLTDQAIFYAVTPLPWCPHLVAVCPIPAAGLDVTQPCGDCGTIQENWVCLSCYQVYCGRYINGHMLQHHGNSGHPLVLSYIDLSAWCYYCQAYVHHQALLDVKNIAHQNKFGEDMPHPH

[10] = Inhibition of HDAC1/2/3/8 in human U-937 cells assessed as increase in H3K9/14 acetylation at 10 uM measured after 12 to 24 hrs by Western blot analysis; type: cell-based; settings: u-937, 10 µM, time 12-24 hrs; in short: as §1
U-937 = assay: Cytotoxicity against human U-937 cells assessed as reduction in cell proliferation at 50 uM measured after 48 hrs by MTT assay relative to control; type: functional; design: scale not given: the % may be the effect or the level left
In short: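 U937 cells grown in RPMI-1640 with 10% FBS, 2 mM L-glutamine and penicillin-streptomycin. 2.5×10^4 cells/well treated in triplicate at 50, 25, 10, 5 and 1 µM for 12, 24 or 48 h. MTT 0.5 mg/ml added for 3 h, plate centrifuged 5 min at 1200 rpm, crystals dissolved in isopropanol, A570 read. IC50 derived from the concentration series.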

CCN(CC)Cc1ccc(Cn2c(=O)c(OCc3ccc(C(=O)NO)cc3)c(-c3cccnc3)c3ccccc32)cc1
solubility [1]: Soluble | Activity [2]: Non-Toxic | Activity (HCT-116 [3]): Active | Activity [4]: Non-Toxic | IC50 (HCT-116 [5]): 25.7 µM | IC50 (NIH3T3): 90 µM | Activity [6]: Toxic | Activity (HCT-116 [7]): 10% | IC50 (HCT-116 [8]): 8.4 µM | inhibition [9]: inactive | inhibition (INH) [10]: Active | Activity (U-937): 60%
